Experimental data from ChEMBL document CHEMBL3769318, “The Rational Design of Selective Benzoxazepin Inhibitors of the α-Isoform of Phosphoinositide 3-Kinase Culminating in the Identification of (S)-2-((2-(1-Isopropyl-1H-1,2,4-triazol-5-yl)-5,6-dihydrobenzo[f]imidazo[1,2-d][1,4]oxazepin-9-yl)oxy)propanamide (GDC-0326)” (J Med Chem, 2016).
Each block holds one compound with its values, some of them ahead of it.

What was measured:
[1] = Oral bioavailability in NCR nude mouse at 25 mg/kg; format: ADME, organism-based; details: in vivo
[2] = Antiproliferative activity against human MCF7-neo/Her2 cells after 3 days by luminescence plate reader method; format: functional, cell-based; details: 72 h
[3] = Toxicity in nude mouse xenografted with human MCF7-neo/Her2 cells; format: organism-based
Summary of the method: (§1)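 Breast cancer xenografts: MCF7-neo/HER2 grown in nude mice, KPL-4 in scid beige mice. Compound given orally once daily for 21 days at 0.78, 1.56, 3.25, 6.25 or 12.5 mg/kg in 0.5% methylcellulose/0.2% Tween-80, versus vehicle-treated mice. Tolerability judged by body weight loss, with under 10% loss as the criterion.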

[4] = Cytotoxicity against human KPL4 cells after 4 days by luminescence plate reader method; format: functional, cell-based; details: KPL4, 96 h
Mus musculus [5] = organism: Mus musculus; assay: animal or person; details: 1 h, read-out: INH
animal or person [6] = details: Homo sapiens, po, 504 h, read-out: TGI
Mus musculus [7] = assay: Volume of distribution at steady state in NCR nude mouse at 1 mg/kg, iv; details: in vivo
animal or person [8] = details: Homo sapiens, KPL4, po, 504 h, read-out: TGI
[9] = Plasma protein binding in CD-1 mouse at 5 uM after 4 hrs by LC-MS/MS analysis; format: ADME, cell-free; details: mouse, 4 h, 5 µM
Summary of the method: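 Equilibrium dialysis of pooled plasma (n ≥ 3) spiked with compound at 5 µM total against PBS pH 7.4, 37 °C, 5% CO2, for 4 h; plasma and buffer concentrations measured by LC-MS/MS; percent unbound calculated as buffer/plasma ×100.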

[10] = Clearance in NCR nude mouse at 1 mg/kg, iv; format: ADME, organism-based; details: in vivo
[11] = Toxicity in SCID beige mouse xenografted with human KPL4 cells; format: organism-based; details: in vivo; summary of the method: as §1
[12] = target: Phosphatidylinositol 4,5-bisphosphate 3-kinase catalytic subunit alpha isoform (Homo sapiens, UniProt P42336); assay: Inhibition of recombinant PI3K alpha (unknown origin) using PIP2 as substrate by fluorescence polarization assay; details: read-out: Ki(app)
Chain of Phosphatidylinositol 4,5-bisphosphate 3-kinase catalytic subunit alpha isoform (P42336 whole entry, canonical isoform): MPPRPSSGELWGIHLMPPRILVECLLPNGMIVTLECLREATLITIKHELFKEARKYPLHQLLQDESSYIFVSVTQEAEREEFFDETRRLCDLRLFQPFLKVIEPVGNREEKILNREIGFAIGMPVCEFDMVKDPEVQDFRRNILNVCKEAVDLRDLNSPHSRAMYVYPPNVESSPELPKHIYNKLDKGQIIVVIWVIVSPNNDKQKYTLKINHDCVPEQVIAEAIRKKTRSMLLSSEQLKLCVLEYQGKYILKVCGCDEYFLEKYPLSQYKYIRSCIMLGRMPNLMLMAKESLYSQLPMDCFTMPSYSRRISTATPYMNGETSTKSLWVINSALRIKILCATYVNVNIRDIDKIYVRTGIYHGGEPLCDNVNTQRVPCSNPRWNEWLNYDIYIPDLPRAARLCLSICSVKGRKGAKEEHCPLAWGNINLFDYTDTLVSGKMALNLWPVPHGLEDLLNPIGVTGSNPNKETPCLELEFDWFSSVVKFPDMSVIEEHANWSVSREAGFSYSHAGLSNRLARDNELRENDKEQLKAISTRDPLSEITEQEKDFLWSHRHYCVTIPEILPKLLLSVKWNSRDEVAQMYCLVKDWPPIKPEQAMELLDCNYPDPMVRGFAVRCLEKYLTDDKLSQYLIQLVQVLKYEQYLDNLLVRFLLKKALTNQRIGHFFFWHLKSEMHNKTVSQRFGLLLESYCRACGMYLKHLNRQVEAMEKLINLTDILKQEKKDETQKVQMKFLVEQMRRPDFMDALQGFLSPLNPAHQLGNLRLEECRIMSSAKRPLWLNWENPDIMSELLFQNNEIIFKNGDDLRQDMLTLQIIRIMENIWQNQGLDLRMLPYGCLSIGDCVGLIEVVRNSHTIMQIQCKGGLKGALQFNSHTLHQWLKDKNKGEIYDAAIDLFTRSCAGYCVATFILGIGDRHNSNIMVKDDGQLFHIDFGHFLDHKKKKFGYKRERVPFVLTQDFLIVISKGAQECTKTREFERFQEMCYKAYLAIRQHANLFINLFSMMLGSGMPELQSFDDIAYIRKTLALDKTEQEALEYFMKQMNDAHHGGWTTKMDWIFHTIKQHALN

[13] = Clearance in Sprague-Dawley rat at 1 mg/kg, iv; format: ADME, organism-based; details: in vivo
[14] = Antiproliferative activity against human PC3 cells after 4 days by luminescence plate reader method; format: functional, cell-based; details: PC-3, 96 h

Compound: Cc1nc(-c2cn3c(n2)-c2ccc(-c4cnn(C(C)(C)C(N)=O)c4)cc2OCC3)n(C(C)C)n1 [TASELISIB]
- bioavailability [1]: 100%
- EC50 [2]: 30 nM
- MTD [3]: 25 mg/kg
- EC50 [4]: 10 nM
- inhibition in vivo at 25 mg/kg (Mus musculus [5]): 74%
- inhibition in vivo at 25 mg/kg (animal or person [6]): 116%
- Vdss (Mus musculus [7]): 0.3 L/kg
- inhibition in vivo at 25 mg/kg (animal or person [8]): 125%
- PPB [9]: 97.5%
- clearance [10]: 3 mL/min/kg
- MTD [11]: 25 mg/kg

Compound: CC(C)n1ncnc1-c1cn2c(n1)-c1ccc(N3CCC[C@H]3C(N)=O)cc1OCC2
- EC50 [2]: 10 nM
- Ki [12]: 0.03 nM
- clearance [13]: 33 mL/min/kg
- EC50 [14]: 150 nM

Compound: CC(C)n1ncnc1-c1cn2c(n1)-c1ccc(N3CCCC[C@H]3C(N)=O)cc1OCC2
- EC50 [2]: 30 nM
- Ki [12]: 0.3 nM
- EC50 [14]: 870 nM

Continued by falling Ki [12], values first:

- Ki [12]: 3.6 nM
Compound: COc1cc2c(cn1)-c1nc(-c3ncnn3C(C)C)cn1CCO2

- Ki [12]: 0.2 nM
Compound: CC(C)n1ncnc1-c1cn2c(n1)-c1cnc(N(C)CC(N)=O)cc1OCC2
